From PubChem BioAssay
MEKK3 PB1 HTS: modulators of MEKK3-MEK5 PB1 binding, primary screen, biochemical, wildtype MEKK3, multiplex bead flow cytometry, Alexa488-MEK5 | Mitogen-activated protein kinase kinase kinase 3 (Homo sapiens), Q99759 | 1.4% of 290,000 active | bead-based flow cytometry, Alexa488-MEK5 binding to MEKK3; actives lie on both sides; 0 = blocked by unlabeled MEK5, 100 = vehicle | binding response (% of control), % at 10 µM;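 active means binding response more than 3 SD above or below the average of its plate-row segment, actives on both sides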;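 further: Alexa488 bead fluorescence after subtracting the streptavidin-only scavenger bead signal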
T cell modulator: modulators of CD8 T cell-vesicle binding, primary screen, mouse 2C CD8+ T cells, flow cytometry; 0.068% of 330,000 active; response (vesicle binding), % at 7 µM; 2C CD8+ T cell-vesicle binding; stronger effect = lower value;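 active means response, share of CD8 T cells binding vesicles, and their 90th percentile fluorescence all below set limits, cut at about 80% in these data, passing the limit was not always enough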;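 further: values below 100% mean blocked vesicle binding to the CD8+ T cells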
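Incubation: binding step 1.5 h, 37 °C, antibody labelling 20 min, ice; system: murine 2C transgenic CD8+ T lymphocytes; technique: cytometric PE anti-B7-1 and Alexa647 anti-CD8 signals after 1% paraformaldehyde fixation; also added: QL9-charged Drosophila Ld/ICAM-1/B7-1 vesicles; control set: naked versus QL9-loaded vesicles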
UCH37 DUB inh: inhibitors of human UCH37 deubiquitinase, primary screen, biochemical, Ub-AMC cleavage, fluorescence | inhibition, % (concentration not given with the values) | 0.33% of 330,000 active | purified proteasome/UCH37 | Ubiquitin carboxyl-terminal hydrolase isozyme L5 (Homo sapiens), Q9Y5K5;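 active means mean inhibition over replicate wells above about 20%, limit read from the data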;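 further: 0% = compound-free wells with enzyme and 100% = wells lacking proteasome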
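Schedule: 30 min plus 25 min, room temperature / Material: human UCH37 within purified proteasomes / Technique: AMC fluorescence intensity at 355/460 nm / Buffer or medium: pH 7.4 Tris-HCl (50 mM) with ovalbumin, ATP-MgCl2, DTT / Controls: wells without proteasome as full block, compound-free enzyme plus substrate as uninhibited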
Rce1 inhib: yeast Rce1p protease inhibitors, primary screen, biochemical, fluorescence, cell-free homogeneous | yeast membranes, quenched prenylated peptide cleavage fluorescence | calls only | 0.27% of 290,000 active | AID 2563, 2010;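 active means fall in fluorescence gain of 50% or more versus controls, with final raw signal at or below 3038400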;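 further: plate controls were neutral control wells for no effect and wells lacking membranes for full effect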
Target sequence (Q03530 whole entry, looked up): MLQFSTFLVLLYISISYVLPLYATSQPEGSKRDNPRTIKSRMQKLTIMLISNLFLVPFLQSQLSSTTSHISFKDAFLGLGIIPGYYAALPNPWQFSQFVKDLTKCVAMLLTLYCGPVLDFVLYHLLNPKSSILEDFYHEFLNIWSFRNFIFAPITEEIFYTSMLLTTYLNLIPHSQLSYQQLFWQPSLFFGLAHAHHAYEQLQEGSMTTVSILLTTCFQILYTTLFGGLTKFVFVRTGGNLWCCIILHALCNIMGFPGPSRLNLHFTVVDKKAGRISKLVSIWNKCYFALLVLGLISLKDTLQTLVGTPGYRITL
MEKK2wt PB1 HTS: modulators of MEK5 binding to wildtype MEKK2, primary screen, biochemical, multiplex bead flow cytometry, Alexa488-MEK5 | Mitogen-activated protein kinase kinase kinase 2 (Homo sapiens), Q9Y2U5 | binding response (% of control), % at 10 µM | 1.1% of 290,000 active | Alexa488-MEK5 binding to MEKK2 WT; actives lie on both sides; in the data active means binding response below about 67% or above about 130%
MEKK2 mut-MEK5: MEK5 binding signal on mutant MEKK2 PB1, primary screen, biochemical, multiplex bead flow cytometry, Alexa488-MEK5; percent response, % at 10 µM; AID 1530, 2009; Alexa488-MEK5 binding to MEKK2 mutant; 0.35% of 290,000 active; in the data active means percent response above about 24%, passing the limit was not always enough
* marks the source's active call; other numbers are inactive results; i = inactive; . = no result given; + = active, no number; [ ] = dose if it differs, or a comment. The list is not random: actives were taken first. Their share in the collection is about 2.5%.

SMILES	MEKK3 PB1 HTS	T cell modulator	UCH37 DUB inh	Rce1 inhib	MEKK2wt PB1 HTS	MEKK2 mut-MEK5
CCCCCCCC(=O)NNC(=O)c1ccc([N+](=O)[O-])cc1	95	400	1	i	96	-2
CCc1cc(C(=O)N=Nc2c(O)[nH]c3ccc([N+](=O)[O-])cc23)c2ccccc2n1	101	460	11	i	102	-1
COc1ccc(NC(=O)c2cccc(Oc3ccc([N+](=O)[O-])cc3Cl)c2)cc1	95	191	-1	i	93	-2
CCOC(=O)C(C)Sc1nc(=O)n2ccccc2n1 (stereo not drawn)	103	392	0	i	98	-6
O=C(C[n+]1cc(-c2ccc(F)cc2)n2c1CCC2)Nc1nc(-c2ccccc2)cs1	98	236	7	i	127	1
Cc1ccc(C2=N/C(=C/N3CCOCC3)C(=O)O2)cc1	85	385	20*	i	91	-5
COc1ccc(C=C2NC(=S)NC2=O)cc1	.	.	12	.	.	.
Cc1ccc2c(C)c(C(=O)N(Cc3ccc(F)cc3)C3CCS(=O)(=O)C3)oc2c1 (stereo not drawn)	95	514	1	+	92	-11
CCCCNC(=O)C(CC)Sc1nc2sc(C(=O)OC)c(C)c2c(=O)n1N (stereo not drawn)	98	559	-320	+	99	-3
CCCN(CCC)CCCNC(=S)Nc1ccc2nc(N3CCCC3)cc(C)c2c1	106	410	-35	.	156*	43
COc1ccccc1OCCNC(=O)c1ccccc1C	99	432	4	i	113	7
COc1ccc(CCN(C)C(=O)c2c(C)nn(CC(C)C)c2Cl)cc1OC	55*[inhibitor]	322	-2	i	44*[inhibitor]	-39
Cc1cccc(Cn2c(=O)c3c(nc4n3CCN4Cc3ccco3)n(C)c2=O)c1	2.0*[inhibitor]	248	6	i	2.0*[inhibitor]	-16
O=C(O)c1cccnc1Sc1ccccc1Cl	97	181	1	i	29*	9
CC(=O)Nc1nc(-c2ccccc2)c(-c2ccccc2)o1	97	609	4	.	97	-2
Cn1cccc1C=NNC(=O)c1cncc(Br)c1	.	.	12	.	.	.
CCOc1ccccc1C=c1sc2ncnn2c1=O	.	.	3	.	.	.
O=C1NC(=S)S/C1=C/c1ccc(N2CCOCC2)o1	100	i	17	i	94	-2
O=C(NC(Cc1ccccc1)C(=O)O)/C(=C/c1ccccc1)NC(=O)c1cccc(Br)c1 (stereo not drawn)	97	105	31*	i	103	-1
COc1ccc(CN2CCN(S(=O)(=O)c3ccc(F)cc3)CC2)cc1OC	13*[inhibitor]	432	3	i	22*[inhibitor]	-18
CSc1nnc(C(C)(C)C)c(=O)n1N=Cc1ccccc1O	.	.	3	.	.	.
CCc1nnc(NN=Cc2cc(Br)c(O)cc2O)n1N	.	.	16	.	.	.
COc1ccccc1-c1cc(C(=O)O)c2c(=O)n(C)c(=O)n(Cc3ccccc3)c2n1	103	150	-98	+	103	11
CCOc1ccc(CSCCNC(=S)Nc2ccccc2)cc1	128*	169	3	i	106	0
O=C(Nc1ccc(N2CCCCC2)cc1)c1cccnc1	103	255	29*	i	98	11
CCOC(=O)c1sc2nc(C(C)C)c3c(c2c1N)CC(C)(C)OC3	101	400	-101	i	104	6
COc1ccc([N+](=O)[O-])cc1C=NNc1nn[nH]n1	.	.	9	.	.	.
CCc1nnc(NC(=O)CSc2ccc(-c3cccs3)nn2)s1	90	272	4	i	83	-11
CCOc1ccc(-c2nc(CCl)cs2)cc1OC	100	544	.	+	103	-5
